As a reminder, the inhibition is the change of the read-out against control, counted positive when it falls.

Assay [1] in a line: inhibitors of TNFa-induced NFkB p65 translocation, primary screen, imaging, HUVEC, MLSMR starter and 10KST1 sets (AID 438;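 active = inhibition above 20% together with a positive visual image hit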;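 also: compound added about 3h40 before a 20 min TNFalpha stimulation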;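 as to inhibition: signal is the nuclear over cytoplasmic p65 intensity ratio per well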). The settings on record: HUVEC TNFa-induced p65 nuclear translocation; cell count: measured here: nuclei count (cytotoxicity indicator), at 2.08 µM; inhibition: at 2 µM, stronger effect = higher value, 0% TNFa-plus-vehicle, 100% no-TNFa wells.
Assay [2] can be described thus: endothelial E-selectin expression blockers – imaging, HUVEC, immunofluorescence, MLSMR starter and 10KST1 sets, primary screen (AID 487;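 active = visually confirmed hit in the image check and inhibition above 20%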;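 as to inhibition: signal is fraction of cell area covered by stained E-selectin grains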;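 as to nuclei count: 100% = median nuclei count of all wells on the same plate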). The settings on record: HUVEC TNFalpha-induced E-selectin immunofluorescence imaging, at 2 µM; inhibition: stronger effect = higher value; nuclei count: measured here: cell number, toxicity.
A short description of assay [3]: Primary imaging screen for DUSP6 inhibitors that restore phospho-Erk in transfected HeLa cells, chemical complementation (AID 609;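 active = compounds giving at least 50% inhibition in the cell-based MKP-3 phosphatase rescue imaging test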;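 as to inhibition: phospho-Erk level distribution per well compared with pooled transfected vehicle control wells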). The settings on record: HeLa MKP-3 transfected, phospho-Erk imaging KS statistic, at 10 µM, cells stimulated with TPA for 15 min.
Assay [4] deals with Dual specificity protein phosphatase 6 (Homo sapiens) (UniProt Q16828). Described as above. As to conditions: HeLa MKP-3 transfected, phospho-Erk imaging KS statistic; at 10 µM; stronger effect = higher value; cells stimulated with TPA for 15 min.
Sequence of Dual specificity protein phosphatase 6 (Homo sapiens) (Q16828 whole entry, looked up): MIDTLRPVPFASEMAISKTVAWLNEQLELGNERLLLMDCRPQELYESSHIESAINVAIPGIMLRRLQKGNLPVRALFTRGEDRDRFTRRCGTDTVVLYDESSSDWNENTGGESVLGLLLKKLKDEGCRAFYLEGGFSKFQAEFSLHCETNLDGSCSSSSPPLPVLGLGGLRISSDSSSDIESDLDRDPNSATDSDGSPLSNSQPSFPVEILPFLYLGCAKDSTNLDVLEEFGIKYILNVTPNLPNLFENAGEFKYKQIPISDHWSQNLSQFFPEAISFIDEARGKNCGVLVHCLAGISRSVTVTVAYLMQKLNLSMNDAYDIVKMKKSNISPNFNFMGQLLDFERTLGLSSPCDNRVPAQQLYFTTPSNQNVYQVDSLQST
Assay [5] deals with Voltage-gated potassium channel subunit beta-2 (Rattus norvegicus) (UniProt P62483). As to the kind of experiment: inhibitors of rat Kvbeta2 reductase activity – biochemical, NADPH fluorescence, primary screen (AID 622;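 active = fluorescence slope higher than the sample average by over 3 SD, cut at about -0.22 in these data, passing the limit was not always enough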;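 also: slope of raw intensity against log time taken from 70 to 1610 s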). The settings on record: recombinant KvBeta, 4-cyanobenzaldehyde reduction, at 10 µM, stronger effect = higher value.
Sequence of Voltage-gated potassium channel subunit beta-2 (Rattus norvegicus) (P62483 whole entry, looked up): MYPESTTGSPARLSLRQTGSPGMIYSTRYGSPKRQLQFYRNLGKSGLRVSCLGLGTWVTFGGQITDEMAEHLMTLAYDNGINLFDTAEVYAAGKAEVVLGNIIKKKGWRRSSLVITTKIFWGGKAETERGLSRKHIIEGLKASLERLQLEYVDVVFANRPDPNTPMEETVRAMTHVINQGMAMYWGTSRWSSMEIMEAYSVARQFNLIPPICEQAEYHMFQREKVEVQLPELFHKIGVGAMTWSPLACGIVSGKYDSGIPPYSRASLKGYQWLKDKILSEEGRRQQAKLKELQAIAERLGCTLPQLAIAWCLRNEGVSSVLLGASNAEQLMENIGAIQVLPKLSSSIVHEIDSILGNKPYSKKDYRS
For assay [6] the target is unchanged. As to the kind of experiment: enhancers of rat Kvbeta2 NADPH turnover – biochemical, NADPH fluorescence, primary screen (AID 623).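 Also: fluorescence intensity change per second fitted from 20 to 320 s.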 As to conditions: Recombinant KvBeta, NADPH fluorescence decrease slope, 10 min; at 10 µM; stronger effect = lower value.
Assay [7] concerns the target Alpha-2C adrenergic receptor (Homo sapiens) (UniProt P18825). The assay can be described thus: compounds altering alpha2C-coupled GIRK flux – cell-based, HEK293 alpha2C/GIRK1/2, thallium flux, primary screen (AID 624;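 active = fluorescence slope after compound addition differing from the mean of all screened samples at 99.7% confidence, in either direction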;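 also: slope of fluorescence ratio to pre-addition baseline per second over 15 to 24 s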). The settings on record: thallium flux BTC fluorescence, at 10 µM, actives lie on both sides.
Assay [8] can be described thus: inhibitors of larval lipid processing in zebrafish, primary screen, whole organism, PED6 fluorescence, gall bladder and intestine (AID 686;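 active = a full or partial loss of lipid-probe fluorescence in the fish gall bladder, intestine or both, judged by eye; inactive = no fluorescence loss, or compound toxic to the fish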;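 also: larvae 5 to 7 days old with five fish per well; signal comes from phospholipase A2 cleavage of quenched PED6 carried via bile; overnight exposure to compound and PED6 before scoring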). The settings on record: Zebrafish larvae PED6 lipid processing, fluorescence scoring; screened at 20 µM (by protocol). The method in brief:
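Test system – live zebrafish larvae aged 5-7 days, whole organism · Buffer or medium – E3 fish medium · Reagent – quenched phospholipase substrate PED6, 100 nM final, ingested by larvae · Doses – 20 µM single dose · Incubation – overnight compound and PED6 incubation · Technique – visual fluorescence microscopy scoring of gall bladder, gut · Read-out basis – visual per-well fluorescence inhibition score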

Assay [9] is described as follows: loss of swimming-algae plug formation – whole organism, Chlamydomonas reinhardtii, WT vs cilia-less mutant, absorbance, 96-well, primary screen (AID 463189;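 active = inhibition at or above 50% relative to wild type and mutant plate controls; inactive = inhibition below 50%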;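 also: 0% = wild type cc124 cells in DMSO and 100% = ciliumless bld1 mutant cells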). As to conditions: Chlamydomonas reinhardtii gravitaxis, OD600 absorbance, 2 days; at 10 µM; stronger effect = higher value.
[10] abbreviates: measured here: cell density z-score.
The mark [11] stands for this setting: measured here: nuclear c-Myc green intensity z-score.
Setting [12] is: measured here: nuclear pErk red intensity z-score, stronger effect = higher value.

Calls of active or inactive are those of the source.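 The calls were made as follows, unless noted: active = NADPH fluorescence slope more negative than the mean of all samples by about 3 SD, 99.7% confidence; inactive = the rest.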

Sequence of Alpha-2C adrenergic receptor (Homo sapiens) (P18825 whole entry, looked up): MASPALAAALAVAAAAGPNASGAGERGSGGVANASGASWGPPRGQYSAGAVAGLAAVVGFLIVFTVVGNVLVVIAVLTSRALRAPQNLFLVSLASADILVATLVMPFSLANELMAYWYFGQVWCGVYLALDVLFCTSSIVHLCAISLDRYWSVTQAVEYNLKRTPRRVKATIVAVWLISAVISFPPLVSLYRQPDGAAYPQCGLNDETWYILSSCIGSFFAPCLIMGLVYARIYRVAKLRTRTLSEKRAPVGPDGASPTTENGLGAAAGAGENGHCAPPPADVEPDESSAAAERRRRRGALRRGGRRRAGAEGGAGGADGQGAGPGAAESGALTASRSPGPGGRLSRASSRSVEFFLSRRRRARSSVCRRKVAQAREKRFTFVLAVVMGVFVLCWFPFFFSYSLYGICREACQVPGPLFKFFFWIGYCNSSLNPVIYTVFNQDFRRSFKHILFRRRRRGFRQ

Take `COCCNc1oc(-c2ccc(Cl)cc2)nc1C#N`: in [1], the cell count was determined as 465. Also, the inhibition in assay [1] was -6.3% (inactive); in [2] it was -25.2% (inactive); in assay [4], 2.46% (inactive); in [9], 10.6% (inactive). The nuclei count in assay [2] is 161%. In addition, the z-score in assay [3] (setting [10]) was 1.04; in [3] (setting [11]) it was -0.285; in assay [3] (setting [12]), -0.188. Also, the fluorescence slope in assay [5] was -0.17 (inactive). For the same molecule, the NADPH fluorescence slope in assay [6] was 9.3e-06 (inactive). The slope in [7] was 0.00534 (inactive). Besides, the molecule was classed as inactive in assay [8].

For `COc1ccc(C2=Nn3c(nnc3-c3ccccn3)SC2)cc1`, the cell count in [1] stood at 635. The inhibition in assay [1] is -4.7% (inactive); in [2], -43.3% (inactive); in [4], -4.27% (inactive); in assay [9] it was 2.53% (inactive). This molecule displayed a nuclei count in assay [2] of 169%. In addition, the z-score in assay [3] (setting [10]) was 0.562; in assay [3] (setting [11]), 0.488; in assay [3] (setting [12]) it was -0.686. The fluorescence slope in assay [5] is -0.427 (inactive). The NADPH fluorescence slope in assay [6] is -0.00018 (inactive). Also, the slope in assay [7] is 0.0069 (inactive). In assay [8], the result was inactive.

`Cc1cccc(N)c1SC1CCCCC1O` (centres undefined): the cell count in [1] was determined as 420. Besides, the inhibition in assay [1] is -5.2% (inactive); in [2] it was -79.6% (inactive); in assay [4] it was 23.9% (inactive); in assay [9] it was 15% (inactive). Also, in [2], the nuclei count was found to be 131%. The values for the z-score in assay [3] (setting [10]), in assay [3] (setting [11]) and in assay [3] (setting [12]) were 0.781, -1.44 and -1.09, respectively. The fluorescence slope in assay [5] is -0.46 (inactive). Besides, the NADPH fluorescence slope in assay [6] is -2.2e-05 (inactive). Moreover, the slope in assay [7] was 0.00629 (inactive). In addition, the call in [8] was inactive.

As to `COC(=O)C1C(=O)CC(C)(O)C(C(=O)OC)C1c1ccccc1F` (centres undefined), the cell count in assay [1] was 586. Further, the inhibition was -1.8% (inactive) in [1], -42.2% (inactive) in assay [2], 7.83% (inactive) in assay [4] and -7% (inactive) in [9]. For the same molecule, the nuclei count in assay [2] was 178%. Further, the z-score in [3] (setting [10]) is -1.74; in assay [3] (setting [11]), -0.438; in [3] (setting [12]), 1.61. For the same molecule, the fluorescence slope in assay [5] was -0.345 (inactive). The NADPH fluorescence slope in [6] is -3.4e-05 (inactive). Besides, the slope in assay [7] was 0.00488 (inactive). Also, in assay [8], the call was inactive.

Turning to `COC(=O)c1ccc(=O)n(Cc2ccco2)c1`, the cell count in assay [1] is 300. The inhibition is -2.7% (inactive) in assay [1], -70.6% (inactive) in assay [2], -6.48% (inactive) in [4] and -14.2% (inactive) in assay [9]. The same molecule yielded a nuclei count in assay [2] of 107%. Also, the z-score is -1.23 in assay [3] (setting [10]), 1.62 in [3] (setting [11]) and -0.83 in assay [3] (setting [12]). The fluorescence slope in assay [5] was -0.404 (inactive). In addition, the NADPH fluorescence slope in [6] was -1.8e-06 (inactive). The slope in assay [7] was 0.00511 (inactive). Also, the molecule was called inactive in assay [8].

Turning to `CCOC(=O)c1sc2c(c1C)c(=O)c(C(=O)OCC)cn2CC`, in assay [1], the cell count was 584. Further, the inhibition is -4.2% (inactive) in assay [1], -79% (inactive) in [2], 7.01% (inactive) in assay [4] and -0.239% (inactive) in assay [9]. The molecule also returned a nuclei count in [2] of 156%. In addition, the z-score was -0.851 in assay [3] (setting [10]), -0.225 in [3] (setting [11]) and 0.403 in [3] (setting [12]). In addition, the fluorescence slope in assay [5] was -0.376 (inactive). Moreover, the NADPH fluorescence slope in [6] was 4.1e-06 (inactive). Besides, in assay [7], the slope was 0.00559 (inactive). Besides, in [8], the call was inactive.

With `COCCn1c(N)c(C(=O)NCC2CCCO2)c2nc3ccccc3nc21` (centres undefined), in [1], the cell count came out at 564. Moreover, the inhibition in [1] was -8.3% (inactive); in assay [2], -74.5% (inactive); in assay [4] it was -11.5% (inactive); in [9], 26.2% (inactive). This molecule also registered a nuclei count in [2] of 106%. Further, the z-score in [3] (setting [10]) was 0.365; in assay [3] (setting [11]), -2.02; in assay [3] (setting [12]), 0.128. Also, in [5], the fluorescence slope was -0.0102 (inactive). Moreover, the NADPH fluorescence slope in assay [6] is 7e-06 (inactive). In addition, in assay [7], the slope is 0.00477 (inactive). In assay [8], the molecule was called inactive.

On to `CN(C)c1nc2sc3c(c2c(=O)n1C)CC(C)(C)OC3`, for which the cell count in assay [1] was found to be 651. In addition, the inhibition in assay [1] was -12.1% (inactive); in [2], -452% (inactive); in [4] it was -0.159% (inactive); in [9], 157% (active). This molecule also registered a nuclei count in assay [2] of 185%. Moreover, the results for the z-score in assay [3] (setting [10]), in assay [3] (setting [11]) and in [3] (setting [12]) were -0.36, 0.198 and 1, respectively. In [5], the fluorescence slope is -0.514 (inactive). In addition, in assay [6], the NADPH fluorescence slope was -4.6e-05 (inactive). Also, the slope in assay [7] was 0.00471 (inactive). In assay [8], the call was inactive.

Consider `COc1cc2c(C(=O)N3CCN(c4ccccc4)CC3)c(C)oc2cc1Br`, for which, in [1], the cell count was determined as 539. Moreover, the inhibition in [1] is -0.9% (inactive); in assay [2], -65.1% (inactive); in assay [4], 10.5% (inactive); in [9], 1.23% (inactive). Besides, the nuclei count in assay [2] stood at 139%. In addition, the z-score in assay [3] (setting [10]) was 1.72; in assay [3] (setting [11]), -0.592; in [3] (setting [12]), -0.944. In addition, the fluorescence slope in assay [5] is -0.532 (inactive). Further, the NADPH fluorescence slope in assay [6] was -2.7e-05 (inactive). Besides, the slope in [7] was 0.00643 (inactive). Besides, the molecule was called inactive in assay [8].

For `COc1cc(-c2cc(C(F)(F)F)n3ncc(C(=O)O)c3n2)cc(OC)c1OC`, the cell count in assay [1] amounted to 479. Moreover, the inhibition in [1] is -8.4% (inactive); in [2] it was -63% (inactive); in [4], 11.3% (inactive); in [9], -8.65% (inactive). In assay [2], the nuclei count amounted to 123%. Further, the results for the z-score in assay [3] (setting [10]), in assay [3] (setting [11]) and in assay [3] (setting [12]) were 0.0221, -0.381 and 0.038, respectively. Moreover, the fluorescence slope in [5] was -0.439 (inactive). Besides, the NADPH fluorescence slope in assay [6] was -0.000193 (inactive). Further, the slope in [7] was 0.00431 (inactive). Moreover, the call in assay [8] was inactive.

Regarding `COCCCNC(=O)C(C#N)c1nc2ccccc2nc1N1CCCC1` (centres undefined), the cell count in assay [1] came out at 459. Moreover, the inhibition was 12.6% (inactive) in assay [1], -130% (inactive) in assay [2], 7.83% (inactive) in assay [4] and -2.67% (inactive) in assay [9]. The nuclei count in assay [2] was 156%. Further, the z-score in assay [3] (setting [10]) is 1.4; in [3] (setting [11]) it was 0.549; in assay [3] (setting [12]) it was -0.292. Besides, in [5], the fluorescence slope is -0.000219 (active). In [6], the NADPH fluorescence slope is 0 (inactive). The slope in [7] was 0.0065 (inactive). Moreover, the result in assay [8] was inactive.

As to `CC1(C)Cc2c(C#N)c(NCCN3CCOCC3)nc(-c3ccco3)c2CO1`, the cell count in [1] amounted to 579. Moreover, the inhibition in [1] is -8.4% (inactive); in [2] it was -62.4% (inactive); in assay [4], 26.5% (inactive); in [9], 34% (inactive). Moreover, in assay [2], the nuclei count was 149%. For the same molecule, the figures for the z-score in assay [3] (setting [10]), in assay [3] (setting [11]) and in [3] (setting [12]) were 0.114, 1.74 and -1.62, respectively. In addition, in assay [5], the fluorescence slope is -0.295 (inactive). Further, in [6], the NADPH fluorescence slope is -3e-06 (inactive). The slope in [7] is 0.00581 (inactive). For the same molecule, in [8], the molecule was called inactive.

Turning to `CC(=O)C(=[N+]=[N-])C(=O)NCc1ccccc1`, in assay [1], the cell count is 474. Besides, the inhibition in assay [1] was -11.6% (inactive); in assay [2] it was -71.5% (inactive); in assay [4], 5.95% (inactive); in assay [9] it was 24.1% (inactive). This molecule also came in with a nuclei count in [2] of 95.4%. Also, the z-score is 0.378 in [3] (setting [10]), -1.15 in assay [3] (setting [11]) and 0.485 in [3] (setting [12]). The fluorescence slope in assay [5] was -0.518 (inactive). In addition, in assay [6], the NADPH fluorescence slope was -4e-05 (inactive). For the same molecule, in assay [7], the slope is 0.00636 (inactive). In addition, the result in assay [8] was inactive.
